Reference: paper PMC10938568 (Science Advances, 2021)

Columns and labels:
FNIP1/2_DKO HeLa cells = assay: GPNMB protein level; assay type: cell-based; conditions: prolonged treatment; WT or LIR FNIP1 in FNIP1/2_DKO HeLa
Outline: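 GPNMB, a TFEB/TFE3 target, was read by Western blot in FNIP1/2_DKO HeLa re-expressing WT or LIR-variant FNIP1 after prolonged stimulation to activate TRPML1. Cells were grown at 37°C in 5% CO2. Lysates were denatured in Laemmli buffer (100°C, 5 min). Primary antibody (1:1000 unless noted) was in 5% BSA/TBS-0.2% Tween 20, overnight at 4°C. HRP secondary was 1:20,000, 1 h at RT.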

TFEB = TFEB activation / nuclear localization; assay type: cell-based
Outline: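 FNIP1/2_DKO HeLa expressing WT or LIR FNIP1 were stimulated with two TRPML1-activating agents (2 μM and 1 μM). TFEB was immunostained with primary antibody overnight at 4°C, then Alexa secondary (1:1000) with DAPI for 1 h at RT. TFEB nuclear localization was scored by high-content imaging, ≥1500 cells per condition. Values are means ± SD; unpaired t test.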

HEK293T cells = assay: LC3 lipidation / GFP-LC3B puncta, WT or ATG13_KO cells; assay type: cell-based, human; conditions: for LC3 lipidation / puncta (in words): HEK293T WT or ATG13_KO, MK6-83 25 μM, C8 2 μM, AZD8055 1 μM
Outline: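 HEK293T cells in DMEM with 10% FBS and 1% penicillin/streptomycin at 37°C, 5% CO2, treated over a time course. Lysates denatured in Laemmli buffer at 100°C for 5 min. Immunoblot: primary antibodies in 5% BSA/TBS-0.2% Tween 20 overnight at 4°C; HRP secondaries at 1:20,000 for 1 h at room temperature. GFP-LC3B followed by time-lapse imaging.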

[1] = test system: primary bone marrow–derived macrophages (BMDMs); assay: LC3 puncta in primary BMDMs, ATG16L1 WT or K490A; assay type: cell-based, mouse; conditions: 1 hour
[2] = test system: FLCN-FNIP1 complex in HeLa cells; assay: FLCN-FNIP recruitment to membrane fractions, Western blot; assay type: cell-based; conditions: monensin 1uM, C8 2uM, 30 min; WT or TRPML1_KO HeLa
Outline: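 HeLa cells (WT or TRPML1_KO) grown in DMEM with 10% FBS and 1% penicillin/streptomycin at 37°C, 5% CO2. 1.5 × 10^6 cells plated the day before treatment. Membrane fractions prepared with a commercial kit and denatured in Laemmli buffer at 100°C for 5 min. Immunoblot: primary antibodies in 5% BSA/TBS-0.2% Tween 20 at 4°C overnight; HRP secondaries at 1:20,000 for 1 h at room temperature.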

FLCN-FNIP1 complex = assay: Co-immunoprecipitation of GABARAP with FLCN-FNIP1; assay type: binding, human; conditions: HEK293T cells, transfected 20 hours

Which “GPNMB protein levels (in words)” value (FNIP1/2_DKO HeLa cells) does the source give for `COc1ccc(-c2ccc3c(N4CCOC[C@@H]4C)nc(N4CCOC[C@@H]4C)nc3n2)cc1CO` [AZD8055] here?
The value was “largely suppressed”.

What about the “TFEB activation versus ATG16L1 allele status (in words)” value (TFEB; ATG16L1_KO HeLa reexpressing ATG16L1 variants) of the same molecule?
Its value is “activated TFEB irrespective of ATG16L1 allele status”.

And the “TFEB activation / nuclear accumulation (in words)” value (TFEB; HeLa)?
The value was “robust TFEB activation”.

What about the “LC3 lipidation, sensitivity to BafA1 or PIK-III (in words)” value (HEK293T cells; BafA1 100 nM, PIK-III 5 μM) of the same molecule?
Its value is “sensitive to the VPS34 inhibitor PIK-III and potentiated with the vacuolater ATPase (V-ATPase) inhibitor bafilomycin A1 (BafA1)”.

What about the “LC3 lipidation / puncta (in words)” value (HEK293T cells) of the same molecule?
The value was “able to regulate LC3 lipidation in WT but not ATG13_KO cells”.

`CO/C1=C\C(C)=C\[C@@H](C)[C@@H](O)[C@@H](C)C/C(C)=C/C=C/[C@H](OC)[C@@H]([C@@H](C)[C@@H](O)[C@H](C)[C@@]2(O)C[C@@H](O)[C@H](C)[C@@H](C(C)C)O2)OC1=O` [BafA1, bafilomycin A1] was tested. Which “TFEB activation, effect of BafA1 cotreatment (in words)” value (TFEB; BafA1 100 nM, acute, HeLa) did it give?
The value was “sufficient to block TFEB activation by TRPML1 agonists; however, it did not affect TFEB activation upon mTOR inhibition”.

How did the “LC3 lipidation / puncta (in words)” value (HEK293T cells) turn out when `Cc1ccc(S(=O)(=O)Nc2ccccc2N2CCCCC2)s1` [MK6-83] was run?
The value was “rapid conversion of LC3 from its cytoplasmic “I” form to the lipidated, punctate “II” form in both wild-type (WT) and autophagy-deficient cells (ATG13_KO)”.

How did the “LC3 puncta in BMDMs (in words)” value [1] turn out when `CC1=CC(C)(C)N(C(=O)CN2C(=O)c3ccccc3C2=O)c2ccccc21` [ML-SA1] was run?
The value was “unable to induce LC3 puncta in ATG16L1^K490A-expressing cells”.

And the “LC3 lipidation / puncta (in words)” value (HEK293T cells)?
The value was “rapid conversion of LC3 from its cytoplasmic “I” form to the lipidated, punctate “II” form in both wild-type (WT) and autophagy-deficient cells (ATG13_KO)”.

Which results are given for `CC[C@@]1([C@@H]2O[C@@H]([C@H]3O[C@@](O)(CO)[C@H](C)C[C@@H]3C)C[C@@H]2C)CC[C@H]([C@]2(C)CC[C@]3(C[C@H](O)[C@@H](C)[C@@H]([C@@H](C)[C@@H](OC)[C@H](C)C(=O)O)O3)O2)O1` [monensin]?
FLCN-FNIP membrane recruitment (in words) [2]: could induce FLCN-FNIP1 complex sequestration independently of TRPML1; TFEB activation, FNIP1-LIR dependence (in words) (TFEB; FNIP1-WT or FNIP1-LIR in FNIP1/2_DKO HeLa, monensin 1uM, 4 hr): regulated TFEB activation in an FNIP1-LIR domain–dependent manner

How did the “interaction with FLCN-FNIP1 complex (in words)” value (FLCN-FNIP1 complex) turn out when “GABARAP: full-length human GABARAP (1 to 117), ATG8 family protein” was run?
Its value is “interacts with GABARAP through LIR-dependent binding”.
